What was measured:
[1] = target: Glutamate NMDA receptor; GRIN1/GRIN2A (Homo sapiens, UniProt Q05586+Q12879); assay: Antagonist activity at recombinant NR1/NR2A receptor expressed in Xenopus laevis oocytes; type: functional, cell-based, Oocyte
How it was run: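 Two-electrode voltage clamp of oocytes injected with NR1 plus NR2A cRNA at 1:5 (0.1–4 ng NR1 plus 0.5–20 ng NR2), held at -70 mV. Receptors activated by superfused glycine and glutamate (10 µM). IC50 from concentration–inhibition curves over five or six concentrations; means ± SEM of four oocytes.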

[2] = target: Glutamate NMDA receptor; GRIN1/GRIN2B (Homo sapiens, UniProt Q05586+Q13224); assay: Antagonist activity at recombinant NR1/NR2B receptor expressed in Xenopus laevis oocytes; type: functional, cell-based, Oocyte
How it was run: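 Xenopus oocytes injected with NR1 plus NR2B cRNAs at 1:5 (0.1–4 ng NR1 plus 0.5–20 ng NR2). Two-electrode voltage clamp at −70 mV. Receptors activated by superfused glycine and glutamate (10 µM). IC50 from concentration–inhibition curves using five or six concentrations. Means ± SEM of four oocytes.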

[3] = tested on: FM3A; assay: Cytotoxicity in mouse FM3A cells after 48 hrs; type: functional, cell-based
How it was run: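 FM3A cells (1 × 10⁴) cultured in ES medium with or without various compound concentrations at 37 °C for 48 h. Cells counted with 0.05% Trypan blue. IC50 as mean ± SD of triplicate determinations.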

Chain of Glutamate NMDA receptor; GRIN1/GRIN2A (Q12879 whole entry, other chains not shown, the tested form may be a part): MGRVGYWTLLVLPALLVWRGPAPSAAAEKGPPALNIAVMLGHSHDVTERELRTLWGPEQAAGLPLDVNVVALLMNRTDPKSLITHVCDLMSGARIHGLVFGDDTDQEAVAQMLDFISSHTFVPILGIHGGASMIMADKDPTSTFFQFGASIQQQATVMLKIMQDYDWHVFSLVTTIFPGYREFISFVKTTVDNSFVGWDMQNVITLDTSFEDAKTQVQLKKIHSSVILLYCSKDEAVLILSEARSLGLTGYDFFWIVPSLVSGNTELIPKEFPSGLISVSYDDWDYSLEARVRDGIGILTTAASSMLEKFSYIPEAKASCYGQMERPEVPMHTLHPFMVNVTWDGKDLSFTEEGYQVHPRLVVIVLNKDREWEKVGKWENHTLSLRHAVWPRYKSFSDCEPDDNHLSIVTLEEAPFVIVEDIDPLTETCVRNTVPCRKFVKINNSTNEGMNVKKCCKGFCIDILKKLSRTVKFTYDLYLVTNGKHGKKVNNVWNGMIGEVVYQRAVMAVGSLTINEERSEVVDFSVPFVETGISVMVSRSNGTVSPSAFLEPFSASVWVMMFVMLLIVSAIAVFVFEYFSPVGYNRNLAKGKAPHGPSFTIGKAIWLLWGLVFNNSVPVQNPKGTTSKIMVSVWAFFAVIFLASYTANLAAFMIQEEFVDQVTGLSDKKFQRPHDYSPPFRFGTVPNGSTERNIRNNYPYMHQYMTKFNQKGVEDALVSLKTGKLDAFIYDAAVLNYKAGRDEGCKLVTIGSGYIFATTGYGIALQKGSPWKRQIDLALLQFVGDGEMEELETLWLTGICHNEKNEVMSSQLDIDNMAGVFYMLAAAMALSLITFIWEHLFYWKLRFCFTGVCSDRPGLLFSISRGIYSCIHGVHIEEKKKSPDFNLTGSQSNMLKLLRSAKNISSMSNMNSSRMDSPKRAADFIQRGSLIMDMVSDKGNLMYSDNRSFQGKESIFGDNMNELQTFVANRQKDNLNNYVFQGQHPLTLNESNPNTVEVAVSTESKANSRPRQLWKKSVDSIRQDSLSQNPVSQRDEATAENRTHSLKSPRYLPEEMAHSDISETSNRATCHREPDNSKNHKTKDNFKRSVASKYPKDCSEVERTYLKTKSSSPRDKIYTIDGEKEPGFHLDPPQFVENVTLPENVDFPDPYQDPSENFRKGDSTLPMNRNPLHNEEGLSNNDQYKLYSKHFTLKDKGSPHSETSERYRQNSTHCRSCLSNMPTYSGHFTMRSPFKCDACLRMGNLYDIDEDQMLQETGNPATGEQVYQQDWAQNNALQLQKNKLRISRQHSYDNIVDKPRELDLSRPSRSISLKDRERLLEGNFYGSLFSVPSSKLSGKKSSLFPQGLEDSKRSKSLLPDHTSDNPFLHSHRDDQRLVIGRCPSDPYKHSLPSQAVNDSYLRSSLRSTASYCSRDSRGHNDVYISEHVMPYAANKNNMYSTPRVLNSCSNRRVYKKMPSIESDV
Chain of Glutamate NMDA receptor; GRIN1/GRIN2B (Q13224 whole entry, other chains not shown, the tested form may be a part): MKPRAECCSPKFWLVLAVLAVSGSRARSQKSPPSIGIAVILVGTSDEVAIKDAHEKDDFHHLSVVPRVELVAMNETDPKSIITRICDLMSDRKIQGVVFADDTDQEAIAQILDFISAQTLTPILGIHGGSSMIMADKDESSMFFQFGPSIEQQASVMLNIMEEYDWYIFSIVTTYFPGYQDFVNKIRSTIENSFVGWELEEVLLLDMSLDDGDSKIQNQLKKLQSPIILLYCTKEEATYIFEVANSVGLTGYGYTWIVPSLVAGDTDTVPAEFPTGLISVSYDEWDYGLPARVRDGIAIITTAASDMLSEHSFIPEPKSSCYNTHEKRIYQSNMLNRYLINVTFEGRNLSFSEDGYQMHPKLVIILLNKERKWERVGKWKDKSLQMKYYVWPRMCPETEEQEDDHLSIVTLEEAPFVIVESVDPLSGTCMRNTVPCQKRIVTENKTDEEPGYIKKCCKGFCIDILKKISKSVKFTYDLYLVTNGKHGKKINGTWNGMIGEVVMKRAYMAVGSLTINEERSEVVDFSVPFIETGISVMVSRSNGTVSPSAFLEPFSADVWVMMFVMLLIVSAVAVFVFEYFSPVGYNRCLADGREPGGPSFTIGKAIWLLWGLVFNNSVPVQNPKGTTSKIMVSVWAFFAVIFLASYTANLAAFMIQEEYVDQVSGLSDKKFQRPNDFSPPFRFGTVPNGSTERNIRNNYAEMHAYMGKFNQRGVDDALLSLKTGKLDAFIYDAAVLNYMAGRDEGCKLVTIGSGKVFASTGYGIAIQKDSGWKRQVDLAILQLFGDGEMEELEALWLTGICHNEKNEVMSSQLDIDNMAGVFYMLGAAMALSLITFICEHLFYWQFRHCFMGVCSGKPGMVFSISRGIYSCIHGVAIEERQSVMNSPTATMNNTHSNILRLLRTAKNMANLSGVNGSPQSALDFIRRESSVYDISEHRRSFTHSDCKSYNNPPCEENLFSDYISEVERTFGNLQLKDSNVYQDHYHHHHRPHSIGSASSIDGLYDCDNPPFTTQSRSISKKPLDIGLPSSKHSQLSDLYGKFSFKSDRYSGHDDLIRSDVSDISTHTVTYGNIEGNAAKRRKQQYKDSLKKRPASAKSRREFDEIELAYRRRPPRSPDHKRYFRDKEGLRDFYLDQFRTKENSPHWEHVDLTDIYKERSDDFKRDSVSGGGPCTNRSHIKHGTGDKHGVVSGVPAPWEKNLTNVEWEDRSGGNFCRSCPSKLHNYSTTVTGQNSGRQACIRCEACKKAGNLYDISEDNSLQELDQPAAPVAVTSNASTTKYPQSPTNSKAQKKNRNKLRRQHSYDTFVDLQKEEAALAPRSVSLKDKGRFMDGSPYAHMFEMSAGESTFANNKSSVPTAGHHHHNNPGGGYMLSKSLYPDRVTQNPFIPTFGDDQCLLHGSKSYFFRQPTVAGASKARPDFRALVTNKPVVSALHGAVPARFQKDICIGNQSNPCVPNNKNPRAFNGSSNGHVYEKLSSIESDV

Row | Structure (SMILES) | IC50 [1] [µM] | IC50 [2] [µM] | IC50 [3] [µM]
1 | NCCCNCCCCNCCCNC(=O)N1c2ccccc2Sc2ccccc21 | 0.215 | 0.348 | 57.1
2 | NCCCCNCCCCNCCCCNC(=O)N1c2ccccc2Sc2ccccc21 | 0.127 | 0.108 | 40.4
3 | NCCCCNCCCNCCCCNC(=O)N1c2ccccc2Sc2ccccc21 | 0.078 | 0.108 | 32.5
4 | NCCCCNCCCCNCCCCNC(=O)N1c2ccccc2C=Cc2ccccc21 | – | 0.293 | 132
5 | NCCCCNCCCNCCCCNC(=O)N1c2ccccc2C=Cc2ccccc21 | 0.198 | 0.335 | 115
6 | NCCCCNCCCNCCCCNC(=O)n1c2ccccc2c2ccccc21 | 0.211 | 0.189 | 42.3
7 | NCCCNCCCCNCCCNC(=O)N1c2ccccc2C=Cc2ccccc21 | 0.203 | 0.199 | 97.6
8 | NCCCCNCCCCNCCCCNC(=O)N1c2ccccc2CCc2ccccc21 | – | 0.142 | 133
9 | NCCCNCCCCNCCCNC(=O)c1ccc2c(c1)C(=O)c1ccccc1C2=O | 0.392 | 0.491 | 14.9
10 | CC12CC3CC(C)(C1)CC(N)(C3)C2 [MEMANTINE] | – | – | 147
11 | NCCCCNCCCNCCCCNC(=O)N1c2ccccc2CCc2ccccc21 | 0.117 | 0.27 | 169
12 | NCCCCNCCCCNCCCCNC(=O)n1c2ccccc2c2ccccc21 | 0.111 | 0.166 | 84.2
13 | NCCCNCCCCNCCCNC(=O)n1c2ccccc2c2ccccc21 | 0.145 | 0.083 | 31.3
14 | NCCCNCCCCNCCCNC(=O)N1c2ccccc2CCc2ccccc21 | 0.958 | 0.442 | 102
